Assays:
Daudi [1] = test: Growth inhibition of human Daudi cells at 100 uM after 24 hrs by alamar blue assay; type: functional; conditions: 72 h, in the assay text read “after 72 hrs” for “after 24 hrs”
Procedure, shortened: (§1)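 Cells came from ATCC and were grown with penicillin/streptomycin and FBS: HCT116 in McCoy's 5A, Daudi in RPMI. They were seeded at 5000 cells/well; after 24 h, compounds in medium were added at various concentrations for 72 h at 37 °C, 5% CO₂. AlamarBlue was then added for 3 h, fluorescence read (ex 530 / em 590 nm), and % cell growth calculated.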

[2] = target: T1, NAD-dependent protein deacetylase sirtuin-1 (Homo sapiens, UniProt Q96EB6); test: Inhibition of human recombinant SIRT1 by fluorimetric analysis
T1 sequence (Q96EB6 whole entry): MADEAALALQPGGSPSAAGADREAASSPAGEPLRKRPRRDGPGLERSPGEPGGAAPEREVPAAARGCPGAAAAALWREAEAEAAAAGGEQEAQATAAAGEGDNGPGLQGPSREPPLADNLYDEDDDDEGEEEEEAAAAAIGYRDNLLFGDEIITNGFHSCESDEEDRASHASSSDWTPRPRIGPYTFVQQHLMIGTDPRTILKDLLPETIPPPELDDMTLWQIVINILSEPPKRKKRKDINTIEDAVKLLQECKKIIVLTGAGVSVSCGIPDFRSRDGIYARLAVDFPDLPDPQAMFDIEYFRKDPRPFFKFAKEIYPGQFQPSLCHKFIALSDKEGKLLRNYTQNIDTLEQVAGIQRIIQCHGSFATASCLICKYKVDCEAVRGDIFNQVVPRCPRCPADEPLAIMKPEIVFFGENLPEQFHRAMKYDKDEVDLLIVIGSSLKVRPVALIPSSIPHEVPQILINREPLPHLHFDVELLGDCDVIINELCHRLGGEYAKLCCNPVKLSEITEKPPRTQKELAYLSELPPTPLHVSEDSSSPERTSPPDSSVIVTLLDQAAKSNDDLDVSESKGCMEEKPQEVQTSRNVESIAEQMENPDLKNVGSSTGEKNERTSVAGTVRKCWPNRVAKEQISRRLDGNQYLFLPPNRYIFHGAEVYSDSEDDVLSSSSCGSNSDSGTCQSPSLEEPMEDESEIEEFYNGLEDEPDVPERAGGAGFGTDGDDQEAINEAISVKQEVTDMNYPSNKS
Procedure, shortened: (§2)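 Recombinant human SIRT1 was incubated at 37 °C with Fluor de Lys-SIRT1 substrate, NAD⁺ and a range of sample concentrations. After 60 min the reaction was stopped with Fluor de Lys Developer II containing nicotinamide. Fluorescence (ex 360 nm / em 460 nm) was read 45 min later, and % inhibition was taken relative to control wells.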

HCT-116 [3] = test: Growth inhibition of human HCT116 cells after 24 hrs by alamar blue assay; type: functional; conditions: HCT-116, 72 h, in the assay text read “after 72 hrs” for “after 24 hrs”; procedure, shortened: as §1
Daudi [4] = test: Growth inhibition of human Daudi cells after 24 hrs by alamar blue assay; type: functional; conditions: 72 h, in the assay text read “after 72 hrs” for “after 24 hrs”; procedure, shortened: as §1
HCT-116 [5] = test: Growth inhibition of human HCT116 cells at 100 uM after 24 hrs by alamar blue assay; type: functional; conditions: HCT-116, 72 h, in the assay text read “after 72 hrs” for “after 24 hrs”; procedure, shortened: as §1
[6] = target: T1, NAD-dependent protein deacetylase sirtuin-1; test: Inhibition of human recombinant SIRT1 at 300 uM by fluorimetric analysis; procedure, shortened: as §2

Row | SMILES | inhibition at 100 µM (Daudi [1]) [%] | IC50 [2] [µM] | GI50 (HCT-116 [3]) [µM] | GI50 (Daudi [4]) [µM] | inhibition at 100 µM (HCT-116 [5]) [%] | inhibition (INH) [6] [%]
1 | NC(=O)c1ccccc1Nc1cccc(CCO)c1 | 6 | 72 | > 100 | > 100 | 12 | 
2 | NC(=O)c1ccccc1Nc1cccc(Sc2ccccc2)c1 |  | 89 |  |  |  | 
3 | NC(=O)c1ccccc1Nc1ccc(-c2ccccc2)cc1 |  |  |  |  |  | 36
4 | NC(=O)c1ccccc1Nc1cccc(Oc2ccccc2)c1 | 103 | 58 | 50 | 31 | 126 | 
5 | NC(=O)c1ccccc1Nc1cccc(-c2ccccc2)c1 | 108 | 52 | 43 | 26 | 126 | 
6 | NC(=O)c1ccccc1Nc1cccc(CO)c1 | 0 | 60 | > 100 | > 100 | 4 | 
7 | NC(=O)c1ccccc1Nc1ccccc1 [ANILINOBENZAMIDE] | 74 | 56 | > 100 | 77 | 21 | 
8 | NC(=O)c1ccccc1Sc1ccccc1 |  | 78 |  |  |  | 
9 | Cc1cccc(Nc2ccccc2C(N)=O)c1 |  | 68 |  |  |  | 
10 | NC(=O)c1ccccc1Nc1cccc(/C=C/C(=O)O)c1 | 0 | 58 | > 100 | > 100 | 0 | 
11 | COC(=O)/C=C/c1cccc(Nc2ccccc2C(N)=O)c1 |  | 65 |  |  |  | 
